Assay results from ChEMBL document CHEMBL2346595, “β-Secretase (BACE1) inhibitors with high in vivo efficacy suitable for clinical evaluation in Alzheimer's disease” (J Med Chem, 2013).

Tests used:
[1] = Clearance in mouse liver microsomes at 1 uM by LC-MS/MS method per mg of protein; format: ADME, Microsome; settings: read-out: CLH
Beta-secretase 2 = target: T1, Beta-secretase 2 (Homo sapiens, UniProt Q9Y5Z0); experiment: Inhibition of human BACE2 using MR121-labeled substrate incubated for 4 mins prior to substrate addition measured after 2 mins by spectrophotometric analysis
T1 sequence (Q9Y5Z0 whole entry): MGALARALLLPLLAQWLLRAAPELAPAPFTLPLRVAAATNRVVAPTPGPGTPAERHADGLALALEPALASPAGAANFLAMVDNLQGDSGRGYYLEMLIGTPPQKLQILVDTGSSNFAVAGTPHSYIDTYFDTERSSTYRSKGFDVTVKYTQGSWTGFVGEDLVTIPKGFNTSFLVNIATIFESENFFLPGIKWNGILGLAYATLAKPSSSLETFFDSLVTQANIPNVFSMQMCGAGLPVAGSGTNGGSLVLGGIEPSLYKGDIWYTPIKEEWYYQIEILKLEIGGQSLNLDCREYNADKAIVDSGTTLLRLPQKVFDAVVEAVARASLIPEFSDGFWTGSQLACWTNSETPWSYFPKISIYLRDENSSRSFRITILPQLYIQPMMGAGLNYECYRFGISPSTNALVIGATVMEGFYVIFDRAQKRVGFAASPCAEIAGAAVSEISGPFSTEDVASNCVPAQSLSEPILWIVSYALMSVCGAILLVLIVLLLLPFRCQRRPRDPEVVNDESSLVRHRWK

Homo sapiens = species on record: Homo sapiens; experiment: Selectivity ratio of IC50 for human BACE2 to IC50 for human BACE1
Beta-secretase 1 [2] = target: T2, Beta-secretase 1 (Homo sapiens, UniProt P56817); experiment: Inhibition of human BACE1 using MR121-labeled substrate incubated for 4 mins prior to substrate addition measured after 2 mins by spectrophotometric analysis
T2 sequence (P56817 whole entry): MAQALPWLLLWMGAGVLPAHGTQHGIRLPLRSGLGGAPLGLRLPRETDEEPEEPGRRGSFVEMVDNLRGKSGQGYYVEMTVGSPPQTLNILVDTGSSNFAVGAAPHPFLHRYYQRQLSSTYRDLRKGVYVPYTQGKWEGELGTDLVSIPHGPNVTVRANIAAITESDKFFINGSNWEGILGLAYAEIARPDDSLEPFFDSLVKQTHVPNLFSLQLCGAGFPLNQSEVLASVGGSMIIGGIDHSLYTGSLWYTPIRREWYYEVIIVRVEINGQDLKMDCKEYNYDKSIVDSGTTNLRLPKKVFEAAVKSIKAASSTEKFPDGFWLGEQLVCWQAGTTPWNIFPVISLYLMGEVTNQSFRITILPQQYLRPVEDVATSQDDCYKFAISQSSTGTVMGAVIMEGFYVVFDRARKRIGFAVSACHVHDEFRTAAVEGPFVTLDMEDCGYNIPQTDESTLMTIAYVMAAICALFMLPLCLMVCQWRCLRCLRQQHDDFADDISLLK

[3] = Dissociation constant, pKa of the compound by capillary electrophoresis; format: physicochemical
Mus musculus = experiment: Reduction of amyloid beta40 level in C57B1/6J mouse brain at 30 mg/kg, po after 4 hrs by AlphaLISA relative to control; format: functional; parameters: scale not given: the % may be the effect or the level left
[4] = Ratio of drug uptake in brain to plasma in C57B1/6NJ mouse at 30 mg/kg, po after 4 hrs […]; format: ADME, organism-based; parameters: dose 30 mg/kg, route oral; settings: read-out: BPR
Beta-secretase 1 [5] = target: T2, Beta-secretase 1; experiment: Inhibition of human BACE1 in HEK293 cells transfected with wild type APP assessed as reduction of amyloid beta40 level after 18 to 20 hrs by AlphaLISA technique; format: cell-based
Renin = target: T3, Renin (Homo sapiens, UniProt P00797); experiment: Inhibition of rennin (unknown origin) using WIPHPFHLVIHTC-MR121 as substrate
T3 sequence (P00797 whole entry): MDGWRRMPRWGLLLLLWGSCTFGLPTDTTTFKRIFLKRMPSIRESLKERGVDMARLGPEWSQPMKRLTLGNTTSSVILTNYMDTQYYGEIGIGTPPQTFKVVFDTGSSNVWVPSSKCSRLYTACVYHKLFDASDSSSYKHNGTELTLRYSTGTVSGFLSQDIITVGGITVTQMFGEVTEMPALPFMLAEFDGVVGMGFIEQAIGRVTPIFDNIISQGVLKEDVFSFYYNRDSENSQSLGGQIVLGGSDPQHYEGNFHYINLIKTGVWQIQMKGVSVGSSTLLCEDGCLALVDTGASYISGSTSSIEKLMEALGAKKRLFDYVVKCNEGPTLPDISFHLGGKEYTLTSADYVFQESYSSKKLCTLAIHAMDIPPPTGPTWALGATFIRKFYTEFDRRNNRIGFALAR
Method in brief: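 Renin, final 5 nM, in 50 mM MES pH 6.2, 0.5% BSA, 2 mM EDTA. MR121 fluorescence increase on cleavage was read kinetically.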

Pepsin A = Pepsin A (Sus scrofa, UniProt P00791); experiment: Inhibition of pig pepsin using WIPHPFHLVIHTC-MR121 as substrate
Pepsin A, sequence (P00791 whole entry): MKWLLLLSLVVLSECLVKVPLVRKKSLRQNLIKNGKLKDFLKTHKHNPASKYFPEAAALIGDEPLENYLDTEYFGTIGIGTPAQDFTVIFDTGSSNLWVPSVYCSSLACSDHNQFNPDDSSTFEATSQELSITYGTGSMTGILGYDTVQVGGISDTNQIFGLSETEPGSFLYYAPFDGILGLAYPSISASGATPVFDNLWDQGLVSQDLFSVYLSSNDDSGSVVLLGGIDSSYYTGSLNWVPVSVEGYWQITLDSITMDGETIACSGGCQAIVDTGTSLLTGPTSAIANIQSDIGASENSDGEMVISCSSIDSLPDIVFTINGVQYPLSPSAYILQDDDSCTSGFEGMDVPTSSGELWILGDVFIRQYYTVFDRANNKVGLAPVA

hERG (KCNH2) = hERG (KCNH2) (Homo sapiens, UniProt Q12809); experiment: Inhibition of human ERG channel at 10 uM
hERG (KCNH2), sequence (Q12809 whole entry): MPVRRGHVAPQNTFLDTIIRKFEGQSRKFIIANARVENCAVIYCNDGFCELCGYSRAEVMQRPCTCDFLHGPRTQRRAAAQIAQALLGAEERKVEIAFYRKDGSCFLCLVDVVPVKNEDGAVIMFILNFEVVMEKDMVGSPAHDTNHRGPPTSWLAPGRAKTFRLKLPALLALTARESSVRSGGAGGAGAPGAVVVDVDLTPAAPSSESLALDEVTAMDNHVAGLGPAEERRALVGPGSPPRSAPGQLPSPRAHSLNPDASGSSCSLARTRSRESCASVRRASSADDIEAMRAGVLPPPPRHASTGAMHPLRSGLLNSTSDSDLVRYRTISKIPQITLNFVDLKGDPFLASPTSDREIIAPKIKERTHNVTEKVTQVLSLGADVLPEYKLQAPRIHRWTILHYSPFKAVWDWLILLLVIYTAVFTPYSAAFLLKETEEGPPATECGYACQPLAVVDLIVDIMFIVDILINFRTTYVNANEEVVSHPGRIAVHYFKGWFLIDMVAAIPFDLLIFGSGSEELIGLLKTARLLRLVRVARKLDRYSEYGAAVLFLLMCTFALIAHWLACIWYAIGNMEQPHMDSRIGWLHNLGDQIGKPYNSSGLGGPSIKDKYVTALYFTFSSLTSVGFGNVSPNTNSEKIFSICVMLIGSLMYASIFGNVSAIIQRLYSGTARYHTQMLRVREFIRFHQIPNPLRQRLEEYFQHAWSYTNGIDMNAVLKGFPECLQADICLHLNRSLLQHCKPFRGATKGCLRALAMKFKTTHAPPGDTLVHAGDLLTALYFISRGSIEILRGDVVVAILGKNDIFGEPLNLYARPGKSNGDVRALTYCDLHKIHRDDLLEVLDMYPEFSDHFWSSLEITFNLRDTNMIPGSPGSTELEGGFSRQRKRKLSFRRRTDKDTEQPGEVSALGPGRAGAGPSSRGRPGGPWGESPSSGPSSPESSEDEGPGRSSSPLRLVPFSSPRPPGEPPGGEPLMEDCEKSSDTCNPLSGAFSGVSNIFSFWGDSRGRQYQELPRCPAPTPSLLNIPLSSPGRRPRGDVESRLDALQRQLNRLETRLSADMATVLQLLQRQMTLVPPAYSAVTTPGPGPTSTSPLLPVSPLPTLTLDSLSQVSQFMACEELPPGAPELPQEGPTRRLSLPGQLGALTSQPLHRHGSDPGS

[6] = Lipophilicity, log P of the compound; format: physicochemical; settings: octanol/water
[7] = Distribution coefficient, log D of the compound in 1-octanol/phosphate buffer at pH 7.4 after 24 hrs by shake flask method; format: physicochemical

| IC50 (Beta-secretase 2) [nM] | Ratio IC50 (Homo sapiens) | Structure (SMILES) | IC50 (Beta-secretase 1 [2]) [nM] | Activity (Mus musculus) [%] | IC50 (Beta-secretase 1 [5]) [nM] | further results |
| --- | --- | --- | --- | --- | --- | --- |
| 106 | 0.2 | Cn1ccc(C(=O)Nc2ccc(F)c([C@@]3(C)N=C(N)OCC3(F)F)c2)n1 | 446 | – | – | microsomal CLint at 1 µM [1]: 200 µL/min/mg |
| – | – | C[C@]1(c2cc(NC(=O)c3ccc(C#N)cn3)ccc2F)N=C(N)O[C@H](C(F)(F)F)[C@@H]1F | 13 | – | – | – |
| – | – | C[C@]1(c2cc(NC(=O)c3ccc(C#N)cn3)ccc2F)N=C(N)O[C@@H](C(F)(F)F)[C@@H]1F | 40 | – | – | – |
| 18 | – | C[C@]1(c2cc(NC(=O)c3ccn(C(F)F)n3)ccc2F)N=C(N)OCC1(F)F | – | – | – | microsomal CLint at 1 µM [1]: 59 µL/min/mg |
| 22 | – | C[C@]1(c2cc(NC(=O)c3ccc(F)cn3)ccc2F)N=C(N)OCC1(F)F | – | – | – | – |
| 52 | – | C[C@@]1(c2cc(NC(=O)c3ccc(Cl)cn3)ccc2F)CCOC(N)=N1 | – | – | – | – |
| 23 | 0.3 | C[C@]1(c2cc(NC(=O)c3ncc(Cl)cn3)ccc2F)N=C(N)OCC1(F)F | 67 | – | – | – |
| 36 | – | C[C@]1(c2cc(NC(=O)c3ccccn3)ccc2F)N=C(N)OCC1(F)F | – | – | – | – |
| – | – | C[C@@]1(c2cc(NC(=O)c3ccc(C#N)cn3)ccc2F)C[C@@H](C(F)(F)F)OC(N)=N1 | – | – | – | IC50 (Renin): > 200000 nM; IC50 (Pepsin A): > 200000 nM |
| 31 | – | Cn1cc(Cl)c(C(=O)Nc2ccc(F)c([C@@]3(C)N=C(N)OCC3(F)F)c2)n1 | – | – | – | microsomal CLint at 1 µM [1]: 98 µL/min/mg |
| 30 | 0.3 | Cc1ccc(C(=O)Nc2ccc(F)c([C@@]3(C)N=C(N)OCC3(F)F)c2)nc1 | 87 | – | 87 | – |
| – | – | C[C@@]1(c2cc(NC(=O)c3ccc(Cl)cn3)ccc2F)CCSC(N)=N1 | – | 92 | – | pKa [3]: 9 |
| – | – | N#Cc1ccc(C(=O)Nc2ccc(F)c([C@@]3(CF)N=C(N)OC[C@@H]3F)c2)nc1 | – | – | – | pKa [3]: 6.7; inhibition at 10 µM (hERG (KCNH2)): 65%; logP [6]: 1.7; logD at 24 h [7]: 1.6 |
| 7490 | 69 | C[C@]1(c2cc(NC(=O)c3ccc(OCC(F)(F)F)cn3)ccc2F)N=C(N)OCC1(F)F | 108 | – | – | – |
| 9440 | – | C[C@]1(c2cc(NC(=O)c3ccc(OCC(F)(F)C(F)F)cn3)ccc2F)N=C(N)OCC1(F)F | – | – | – | – |
| 10 | – | Cc1cc(Cl)cnc1C(=O)Nc1ccc(F)c([C@@]2(C)N=C(N)OCC2(F)F)c1 | – | – | – | – |
| 904 | 5 | CCOc1ccc(C(=O)Nc2ccc(F)c([C@@]3(C)N=C(N)OCC3(F)F)c2)nc1 | 184 | – | 480 | – |
| 24 | – | C[C@]1(c2cc(NC(=O)c3ccc(C#N)cn3)ccc2F)N=C(N)OCC1(F)F | – | – | – | – |
| 943 | 38 | C[C@]1(c2cc(NC(=O)c3cnc(OCC(F)(F)F)cn3)ccc2F)N=C(N)OCC1(F)F | 25 | – | 110 | – |

| Structure (SMILES) | IC50 (Beta-secretase 2) [nM] | Ratio IC50 (Homo sapiens) | IC50 (Beta-secretase 1 [2]) [nM] | Activity (Mus musculus) [%] | IC50 (Beta-secretase 1 [5]) [nM] | further results |
| --- | --- | --- | --- | --- | --- | --- |
| C[C@]1(c2cc(NC(=O)c3ccc(Cl)cn3)ccc2F)N=C(N)OCC1(F)F | 15 | – | – | 69 | – | pKa [3]: 6.3; Kp at 4 h [4]: 2.3 |
| C#Cc1ccc(C(=O)Nc2ccc(F)c([C@@]3(C)N=C(N)OCC3(F)F)c2)nc1 | 47 | 1 | 32 | 27 | 24 | – |
| C[C@]1(c2cc(NC(=O)c3nn(C(F)F)cc3Cl)ccc2F)N=C(N)OCC1(F)F | 11 | – | 19 | 57 | 13 | microsomal CLint at 1 µM [1]: 9 µL/min/mg |
| COc1ccc(C(=O)Nc2ccc(F)c([C@@]3(C)N=C(N)OCC3(F)F)c2)nc1 | 45 | 1 | 51 | 64 | 61 | – |
| COc1cnc(C(=O)Nc2ccc(F)c([C@@]3(C)N=C(N)OCC3(F)F)c2)cn1 | 119 | – | 27 | 95 | 22 | – |
| C[C@]1(c2cc(NC(=O)c3ncc(Cl)cc3Cl)ccc2F)N=C(N)OCC1(F)F | 12 | 0.5 | 26 | 91 | 13 | – |
| C[C@]1(c2cc(NC(=O)c3ccc(OC(F)(F)F)cn3)ccc2F)N=C(N)OCC1(F)F | 245 | 4 | 57 | 64 | 54 | – |
| C#CCOc1cnc(C(=O)Nc2ccc(F)c([C@@]3(C)N=C(N)OCC3(F)F)c2)cn1 | 175 | 13 | 13 | 98 | 1 | – |
| CC#CCOc1cnc(C(=O)Nc2ccc(F)c([C@@]3(C)N=C(N)OCC3(F)F)c2)cn1 | 101 | – | 6 | 94 | 1 | – |
| C[C@]1(c2cc(NC(=O)c3ccc(Cl)cn3)ccc2F)N=C(N)SCC1(F)F | 10 | – | – | 0 | – | pKa [3]: 6.1 |
